Results: ChEMBL document CHEMBL4138225, “Development of novel anti-filarial agents using carbamo(dithioperoxo)thioate derivatives” (Eur J Med Chem, 2018)
In brackets after ≈: the same amount, converted by molar mass. Activity calls are given as the source filed them. The calls are words filed in the database; no cut-off is given here.

How the values were obtained:
Setaria cervi [1] = assay: Antifilarial activity against Setaria cervi microfilariae after 24 hrs by MTT assay; assay type: functional
Outline: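 Bovine S. cervi microfilariae incubated with compounds (DMSO-dissolved) in RPMI-1640 + 10% FBS, 5% CO2, 24 h. Worms washed in PBS; ~1×10^3 suspended in 0.3 ml MTT 0.25 mg/ml, 37 °C 2 h in dark. Formazan dissolved in DMSO, absorbance at 595 nm. Percent inhibition computed; LC50 fitted; ≥4 repeats, mean ± SE.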

Setaria cervi [2] = assay: Antifilarial activity against Setaria cervi microfilariae assessed as reduction in worm movement measured every 6 hrs up to 24 hrs by microscopy; assay type: functional, organism-based
Outline: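 About 1×10^5 S. cervi mf per well in RPMI-1640 with 10% FBS at 5% CO2, given a dose series. Motility checked by microscope every 6 h up to 24 h and scored 4 (highly motile) down to 0 (dead). IC50 and MIC calculated from scores; three experiments in triplicate, mean ± SE.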

Setaria cervi [3] = assay: Antifilarial activity against Setaria cervi microfilariae after 3 hrs by trypan blue exclusion assay; assay type: functional, organism-based
Outline: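 After treatment, the culture was mixed and 100 μL holding parasites moved into fresh medium and put back in the CO2 incubator. Viability read by trypan blue staining, dead worms blue. Viability % = live / total microfilariae.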

Setaria cervi [4] = assay: Antifilarial activity against Setaria cervi microfilaria forms after 24 hrs by MTT assay; assay type: functional, organism-based
Outline: (§1)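 S. cervi mf or adults cultured in RPMI-1640 with 10% FBS, 5% CO2, 24 h with compounds dissolved in DMSO. Worms washed in PBS, ~1×10^3 put in 0.25 mg/ml MTT for 2 h at 37 °C in the dark. Formazan dissolved in DMSO, A595. Percent inhibition computed, LC50 fitted; at least four repeats, mean ± SE.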

Setaria cervi [5] = assay: Induction of reactive oxygen species generation in Setaria cervi microfilariae at 1 to 10 uM by NBT assay; assay type: functional, organism-based
Outline: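 Treated mf or adults pelleted at 7500 rpm, washed in PBS (50 mM, pH 7.0), then incubated in 2% NBT for 2 h at 37 °C. Washed in PBS and methanol, formazan dissolved in 2M KOH/DMSO for 10–15 min at room temperature, absorbance read at 620 nm.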

Setaria cervi [6] = assay: Antifilarial activity against Setaria cervi microfilariae after 3 hrs
Setaria cervi [7] = assay: Induction of chromatin condensation in Setaria cervi microfilariae by Hoechst 33342 staining-based […] microscopic analysis; assay type: functional, organism-based
Outline: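 Treated mf washed in PBS (pH 7.2), fixed in paraformaldehyde and stained 5 min with 1 mg/mL Hoechst 33342. Mounted on poly-L-lysine slides and imaged by fluorescence microscopy at […].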

Setaria cervi [8] = assay: Antifilarial activity against Setaria cervi adult after 3 hrs by trypan blue exclusion assay; assay type: functional, organism-based
Setaria cervi [9] = assay: Antifilarial activity against Setaria cervi oocytes after 24 hrs by MTT assay; assay type: functional, organism-based
Setaria cervi [10] = assay: Antifilarial activity against Setaria cervi adult after 24 hrs by MTT assay; assay type: functional, organism-based; outline: as §1

Compound	LC50 (Setaria cervi [1])	IC50 (Setaria cervi [2])	MIC (Setaria cervi [2])	also measured
COc1ccc(SSC(=S)N2CCCC2)cc1	97 µg/mL (≈ 340 µM)	24.2 µg/mL (≈ 85 µM)	8.08 µg/mL (≈ 28.3 µM)	–
S=C(SSc1cccc2ccccc12)N1CCCCC1	6.49 µg/mL (≈ 20.3 µM)	2.15 µg/mL (≈ 6.73 µM)	0.583 µg/mL (≈ 1.82 µM)	Activity (Setaria cervi [1]): Dose-dependent effect; Activity (Setaria cervi [3]): Dose-dependent effect; Activity (Setaria cervi [4]): Active; Activity (Setaria cervi [5]): Active; IC50 (Setaria cervi [6]): 2.15 µg/mL (≈ 6.73 µM); Activity (Setaria cervi [7]): Active; Activity (Setaria cervi [8]): Dose-dependent effect; Activity (Setaria cervi [9]): Active; Activity (Setaria cervi [10]): Dose-dependent effect
Cc1ccc(SSC(=S)N2CCCC2)cc1	94.3 µg/mL (≈ 350 µM)	23.6 µg/mL (≈ 87.5 µM)	7.86 µg/mL (≈ 29.2 µM)	–
S=C(SSc1cccc2ccccc12)N1CCCC1	90.3 µg/mL (≈ 296 µM)	22.6 µg/mL (≈ 73.9 µM)	7.52 µg/mL (≈ 24.6 µM)	–
COc1ccc(SSC(=S)N2CCC(Cc3ccccc3)CC2)cc1	248 µg/mL (≈ 638 µM)	62.1 µg/mL (≈ 159 µM)	20.7 µg/mL (≈ 53.1 µM)	–
S=C(SSc1ccccn1)N1CCC(Cc2ccccc2)CC1	237 µg/mL (≈ 656 µM)	59.1 µg/mL (≈ 164 µM)	19.7 µg/mL (≈ 54.7 µM)	–
S=C(SSc1ccccn1)N1CCc2ccccc2C1	99.2 µg/mL (≈ 311 µM)	24.8 µg/mL (≈ 77.8 µM)	8.26 µg/mL (≈ 25.9 µM)	–
Cc1ccc(SSC(=S)N2CCC(Cc3ccccc3)CC2)cc1	22.5 µg/mL (≈ 60.3 µM)	19.6 µg/mL (≈ 52.6 µM)	1.22 µg/mL (≈ 3.27 µM)	–
S=C(SSc1ccccn1)N1CCOCC1	191 µg/mL (≈ 700 µM)	47.7 µg/mL (≈ 175 µM)	15.9 µg/mL (≈ 58.3 µM)	–
Cc1ccc(SSC(=S)N2CCOCC2)cc1	79.6 µg/mL (≈ 279 µM)	19.9 µg/mL (≈ 69.7 µM)	6.63 µg/mL (≈ 23.2 µM)	–
Cc1ccc(SSC(=S)N2CCc3ccccc3C2)cc1	128 µg/mL (≈ 388 µM)	32.1 µg/mL (≈ 96.9 µM)	10.7 µg/mL (≈ 32.3 µM)	–
